In ChEMBL document CHEMBL4689842, “EUbOPEN Chemogenomics Library wave 1” (2021):

System: Fibroblast
Assay: Multiplex assay against human fibroblast
Format: toxicity, cell-based
How it was run: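 Compound was added to live cells that had been stained at seeding with Hoechst33342, BioTracker Green Microtubule Cytoskeleton Dye, MitoTracker Red and Annexin V Alexa Fluor 680, and imaging followed on a CQ1 microscope at 37°C and 5% CO2. CellPathfinder machine-learning gating divided cells into Hoechst high-intensity objects or normal cells, normal cells into healthy, pyknosed or fragmented nuclei, and pyknosed cells into mitotic or apoptotic. Tubulin, mitochondrial-mass and membrane-permeability phenotypes are per cents of healthy-nucleus cells.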

[1] = 12 h, 1 µM, compound concentration 1 uM, replicate 1
[2] = 12 h, 1 µM, compound concentration 1 uM, replicate 2
[3] = 12 h, 10 µM, compound concentration 10 uM, replicate 1
[4] = 12 h, 10 µM, compound concentration 10 uM, replicate 2
[5] = 24 h, 1 µM, compound concentration 1 uM, replicate 1
[6] = 24 h, 1 µM, compound concentration 1 uM, replicate 2
[7] = 24 h, 10 µM, compound concentration 10 uM, replicate 1
[8] = 24 h, 10 µM, compound concentration 10 uM, replicate 2
[9] = 48 h, 1 µM, compound concentration 1 uM, replicate 1
[10] = 48 h, 1 µM, compound concentration 1 uM, replicate 2
[11] = 48 h, 10 µM, compound concentration 10 uM, replicate 1
[12] = 48 h, 10 µM, compound concentration 10 uM, replicate 2

## Cl.Oc1ccc2c3c1O[C@H]1c4[nH]c5c(c4C[C@@]4(O)[C@@H](C2)N(CC2CC2)CC[C@]314)C[C@@]1(O)[C@H]2Cc3ccc(O)c4c3[C@@]1(CCN2CC1CC1)[C@H]5O4
[1]
  Population Apoptotic (%): 71%
  Population Fragmented Nuclei (%): 27%
  Population Healthy Nuclei (%): 40%
  Population Hoechst High Intensity Objects (%): 15%
  Population Membrane Permeable-Phenotype (%): 20%
  Population Mitochondria Different-Phenotype (%): 11%
  Population Mitotic Cells (%): 28%
  Population Normal (%): 84%
  Population Pyknosed Nuclei (%): 32%
  Population Tubulin-Different-Phenotype (%): 31%
  Total Cell Count: 103
[2]
  Population Apoptotic (%): 42%
  Population Fragmented Nuclei (%): 3%
  Population Healthy Nuclei (%): 86%
  Population Hoechst High Intensity Objects (%): 9%
  Population Membrane Permeable-Phenotype (%): 10%
  Population Mitochondria Different-Phenotype (%): 19%
  Population Mitotic Cells (%): 57%
  Population Normal (%): 90%
  Population Pyknosed Nuclei (%): 10%
  Population Tubulin-Different-Phenotype (%): 17%
  Total Cell Count: 97
[3]
  Population Apoptotic (%): 69%
  Population Fragmented Nuclei (%): 23%
  Population Healthy Nuclei (%): 47%
  Population Hoechst High Intensity Objects (%): 8%
  Population Membrane Permeable-Phenotype (%): 25%
  Population Mitochondria Different-Phenotype (%): 5%
  Population Mitotic Cells (%): 30%
  Population Normal (%): 91%
  Population Pyknosed Nuclei (%): 28%
  Population Tubulin-Different-Phenotype (%): 41%
  Total Cell Count: 173
[4]
  Population Apoptotic (%): 93%
  Population Fragmented Nuclei (%): 12%
  Population Healthy Nuclei (%): 48%
  Population Hoechst High Intensity Objects (%): 7%
  Population Membrane Permeable-Phenotype (%): 52%
  Population Mitochondria Different-Phenotype (%): 26%
  Population Mitotic Cells (%): 6%
  Population Normal (%): 92%
  Population Pyknosed Nuclei (%): 38%
  Population Tubulin-Different-Phenotype (%): 89%
  Total Cell Count: 73
[5]
  Population Apoptotic (%): 66%
  Population Fragmented Nuclei (%): 19%
  Population Healthy Nuclei (%): 51%
  Population Hoechst High Intensity Objects (%): 14%
  Population Membrane Permeable-Phenotype (%): 27%
  Population Mitochondria Different-Phenotype (%): 2%
  Population Mitotic Cells (%): 33%
  Population Normal (%): 85%
  Population Pyknosed Nuclei (%): 29%
  Population Tubulin-Different-Phenotype (%): 43%
  Total Cell Count: 84
[6]
  Population Apoptotic (%): 25%
  Population Fragmented Nuclei (%): 3%
  Population Healthy Nuclei (%): 91%
  Population Hoechst High Intensity Objects (%): 4%
  Population Membrane Permeable-Phenotype (%): 10%
  Population Mitochondria Different-Phenotype (%): 13%
  Population Mitotic Cells (%): 75%
  Population Normal (%): 95%
  Population Pyknosed Nuclei (%): 4%
  Population Tubulin-Different-Phenotype (%): 18%
  Total Cell Count: 94
[7]
  Population Apoptotic (%): 65%
  Population Fragmented Nuclei (%): 18%
  Population Healthy Nuclei (%): 62%
  Population Hoechst High Intensity Objects (%): 15%
  Population Membrane Permeable-Phenotype (%): 25%
  Population Mitochondria Different-Phenotype (%): 3%
  Population Mitotic Cells (%): 34%
  Population Normal (%): 84%
  Population Pyknosed Nuclei (%): 19%
  Population Tubulin-Different-Phenotype (%): 27%
  Total Cell Count: 178
[8]
  Population Apoptotic (%): 76%
  Population Fragmented Nuclei (%): 13%
  Population Healthy Nuclei (%): 58%
  Population Hoechst High Intensity Objects (%): 13%
  Population Membrane Permeable-Phenotype (%): 48%
  Population Mitochondria Different-Phenotype (%): 33%
  Population Mitotic Cells (%): 23%
  Population Normal (%): 86%
  Population Pyknosed Nuclei (%): 28%
  Population Tubulin-Different-Phenotype (%): 77%
  Total Cell Count: 91
[9]
  Population Apoptotic (%): 60%
  Population Fragmented Nuclei (%): 26%
  Population Healthy Nuclei (%): 52%
  Population Hoechst High Intensity Objects (%): 16%
  Population Membrane Permeable-Phenotype (%): 32%
  Population Mitochondria Different-Phenotype (%): 5%
  Population Mitotic Cells (%): 40%
  Population Normal (%): 83%
  Population Pyknosed Nuclei (%): 21%
  Population Tubulin-Different-Phenotype (%): 43%
  Total Cell Count: 85
[10]
  Population Apoptotic (%): 75%
  Population Fragmented Nuclei (%): 16%
  Population Healthy Nuclei (%): 78%
  Population Hoechst High Intensity Objects (%): 7%
  Population Membrane Permeable-Phenotype (%): 18%
  Population Mitochondria Different-Phenotype (%): 0%
  Population Mitotic Cells (%): 25%
  Population Normal (%): 92%
  Population Pyknosed Nuclei (%): 4%
  Population Tubulin-Different-Phenotype (%): 26%
  Total Cell Count: 103
[11]
  Population Apoptotic (%): 61%
  Population Fragmented Nuclei (%): 31%
  Population Healthy Nuclei (%): 55%
  Population Hoechst High Intensity Objects (%): 18%
  Population Membrane Permeable-Phenotype (%): 30%
  Population Mitochondria Different-Phenotype (%): 6%
  Population Mitotic Cells (%): 38%
  Population Normal (%): 81%
  Population Pyknosed Nuclei (%): 12%
  Population Tubulin-Different-Phenotype (%): 34%
  Total Cell Count: 172
[12]
  Population Apoptotic (%): 66%
  Population Fragmented Nuclei (%): 29%
  Population Healthy Nuclei (%): 66%
  Population Hoechst High Intensity Objects (%): 10%
  Population Membrane Permeable-Phenotype (%): 14%
  Population Mitochondria Different-Phenotype (%): 1%
  Population Mitotic Cells (%): 33%
  Population Normal (%): 89%
  Population Pyknosed Nuclei (%): 3%
  Population Tubulin-Different-Phenotype (%): 41%
  Total Cell Count: 94

## Cc1ccc(C(=O)Nc2cccc(C(F)(F)F)c2)cc1Nc1nc(-c2cccnc2)nc2c1cnn2C
[1]
  Population Apoptotic (%): 61%
  Population Fragmented Nuclei (%): 34%
  Population Healthy Nuclei (%): 29%
  Population Hoechst High Intensity Objects (%): 10%
  Population Membrane Permeable-Phenotype (%): 28%
  Population Mitochondria Different-Phenotype (%): 3%
  Population Mitotic Cells (%): 38%
  Population Normal (%): 89%
  Population Pyknosed Nuclei (%): 35%
  Population Tubulin-Different-Phenotype (%): 53%
  Total Cell Count: 122
[2]
  Population Apoptotic (%): 50%
  Population Fragmented Nuclei (%): 14%
  Population Healthy Nuclei (%): 73%
  Population Hoechst High Intensity Objects (%): 3%
  Population Membrane Permeable-Phenotype (%): 6%
  Population Mitochondria Different-Phenotype (%): 25%
  Population Mitotic Cells (%): 50%
  Population Normal (%): 96%
  Population Pyknosed Nuclei (%): 12%
  Population Tubulin-Different-Phenotype (%): 14%
  Total Cell Count: 101
[3]
  Population Apoptotic (%): 65%
  Population Fragmented Nuclei (%): 24%
  Population Healthy Nuclei (%): 33%
  Population Hoechst High Intensity Objects (%): 13%
  Population Membrane Permeable-Phenotype (%): 34%
  Population Mitochondria Different-Phenotype (%): 37%
  Population Mitotic Cells (%): 34%
  Population Normal (%): 86%
  Population Pyknosed Nuclei (%): 41%
  Population Tubulin-Different-Phenotype (%): 88%
  Total Cell Count: 121
[4]
  Population Apoptotic (%): 61%
  Population Fragmented Nuclei (%): 18%
  Population Healthy Nuclei (%): 42%
  Population Hoechst High Intensity Objects (%): 8%
  Population Membrane Permeable-Phenotype (%): 78%
  Population Mitochondria Different-Phenotype (%): 92%
  Population Mitotic Cells (%): 38%
  Population Normal (%): 91%
  Population Pyknosed Nuclei (%): 39%
  Population Tubulin-Different-Phenotype (%): 100%
  Total Cell Count: 66
[5]
  Population Apoptotic (%): 66%
  Population Fragmented Nuclei (%): 40%
  Population Healthy Nuclei (%): 41%
  Population Hoechst High Intensity Objects (%): 14%
  Population Membrane Permeable-Phenotype (%): 19%
  Population Mitochondria Different-Phenotype (%): 5%
  Population Mitotic Cells (%): 33%
  Population Normal (%): 85%
  Population Pyknosed Nuclei (%): 17%
  Population Tubulin-Different-Phenotype (%): 43%
  Total Cell Count: 142
[6]
  Population Apoptotic (%): 27%
  Population Fragmented Nuclei (%): 12%
  Population Healthy Nuclei (%): 72%
  Population Hoechst High Intensity Objects (%): 3%
  Population Membrane Permeable-Phenotype (%): 7%
  Population Mitochondria Different-Phenotype (%): 29%
  Population Mitotic Cells (%): 72%
  Population Normal (%): 96%
  Population Pyknosed Nuclei (%): 14%
  Population Tubulin-Different-Phenotype (%): 16%
  Total Cell Count: 101
[7]
  Population Apoptotic (%): 85%
  Population Fragmented Nuclei (%): 27%
  Population Healthy Nuclei (%): 34%
  Population Hoechst High Intensity Objects (%): 10%
  Population Membrane Permeable-Phenotype (%): 42%
  Population Mitochondria Different-Phenotype (%): 44%
  Population Mitotic Cells (%): 14%
  Population Normal (%): 89%
  Population Pyknosed Nuclei (%): 37%
  Population Tubulin-Different-Phenotype (%): 81%
  Total Cell Count: 124
[8]
  Population Apoptotic (%): 90%
  Population Fragmented Nuclei (%): 26%
  Population Healthy Nuclei (%): 11%
  Population Hoechst High Intensity Objects (%): 20%
  Population Membrane Permeable-Phenotype (%): 100%
  Population Mitochondria Different-Phenotype (%): 75%
  Population Mitotic Cells (%): 9%
  Population Normal (%): 79%
  Population Pyknosed Nuclei (%): 61%
  Population Tubulin-Different-Phenotype (%): 100%
  Total Cell Count: 77
[9]
  Population Apoptotic (%): 42%
  Population Fragmented Nuclei (%): 59%
  Population Healthy Nuclei (%): 36%
  Population Hoechst High Intensity Objects (%): 23%
  Population Membrane Permeable-Phenotype (%): 15%
  Population Mitochondria Different-Phenotype (%): 0%
  Population Mitotic Cells (%): 57%
  Population Normal (%): 76%
  Population Pyknosed Nuclei (%): 4%
  Population Tubulin-Different-Phenotype (%): 59%
  Total Cell Count: 189
[10]
  Population Apoptotic (%): 75%
  Population Fragmented Nuclei (%): 65%
  Population Healthy Nuclei (%): 32%
  Population Hoechst High Intensity Objects (%): 22%
  Population Membrane Permeable-Phenotype (%): 12%
  Population Mitochondria Different-Phenotype (%): 3%
  Population Mitotic Cells (%): 25%
  Population Normal (%): 77%
  Population Pyknosed Nuclei (%): 2%
  Population Tubulin-Different-Phenotype (%): 63%
  Total Cell Count: 231
[11]
  Population Apoptotic (%): 66%
  Population Fragmented Nuclei (%): 45%
  Population Healthy Nuclei (%): 38%
  Population Hoechst High Intensity Objects (%): 21%
  Population Membrane Permeable-Phenotype (%): 40%
  Population Mitochondria Different-Phenotype (%): 18%
  Population Mitotic Cells (%): 33%
  Population Normal (%): 78%
  Population Pyknosed Nuclei (%): 16%
  Population Tubulin-Different-Phenotype (%): 88%
  Total Cell Count: 165
[12]
  Population Apoptotic (%): 60%
  Population Fragmented Nuclei (%): 56%
  Population Hoechst High Intensity Objects (%): 25%
  Population Membrane Permeable-Phenotype (%): 14%
  Population Mitochondria Different-Phenotype (%): 64%
  Population Mitotic Cells (%): 40%
  Population Normal (%): 74%
  Population Pyknosed Nuclei (%): 4%
  Population Tubulin-Different-Phenotype (%): 95%
  Total Cell Count: 146
